One test relates to Plasmodium falciparum. The test is described as follows: Antiplasmodial activity against chloroquine-resistant Plasmodium falciparum W2 as parasite DNA microfluorimetric assay. Type of test: functional, organism-based. Summed up: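 P. falciparum W2 (chloroquine-resistant) grown by the Trager–Jensen method at 2% hematocrit in RPMI 1640 with 10% human serum. Growth inhibition read microfluorimetrically by PicoGreen intercalation into parasite DNA. IC50 in µM.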

For another test, the system named is Trypanosoma cruzi. The test is described as follows: Antitrypanosomal activity against Trypanosoma cruzi Tulahuen C4 infected in african green monkey Vero cells assessed as growth inhibition of […] by beta-galactosidase reporter gene assay. Type of test: functional, organism-based. The gist of the method:
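Recombinant Tulahuen clone C4 expressing β-galactosidase reporter; […] grown inside Vero cells with test samples. β-Gal cleavage of chlorophenol red-β-D-galactoside (CPRG) read colorimetrically at 570 nm. IC50 taken as concentration giving 50% inhibition of parasite growth versus untreated control, on duplicate samples.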
Background: A reporter such as luciferase makes a cellular process visible.

Consider `CC(=O)NCCc1ccc(O)cc1`, for which the IC50 with Plasmodium falciparum is > 50 µM.
In the test on Plasmodium falciparum, `CCCCCCCCCC(=O)NCCc1ccc(O)cc1` displayed an IC50 of 72 µM.
`CCCCCCCCCCCC(=O)NCCc1ccc(O)cc1` displayed an IC50 with Plasmodium falciparum of 47 µM.
Same read-out and setting: as for `O=C(NCCc1ccc(O)cc1)c1ccccc1`, the figure is > 50 µM.
For the molecule `CCCCCCCCCCCC(=O)O[C@@H]1[C@@H](OC(=O)CCCCCCCCCCC)[C@@H](OC)OC[C@@H]1OC(=O)CCCCCCCCCCC`, the IC50 with Trypanosoma cruzi and in the test on Plasmodium falciparum was > 50 µM throughout.
`CO[C@H]1O[C@H](COC(=O)c2ccccc2)[C@H](OC(=O)c2ccccc2)[C@H](OC(=O)c2ccccc2)[C@H]1OC(=O)c1ccccc1`: the concentration for half-maximal inhibition (IC50) is > 50 µM with Trypanosoma cruzi and 29 µM with Plasmodium falciparum.
In the same order, the values of `C=C[C@H]1CC[C@H]2[C@@H]3CC=C4C[C@@H](O[C@@H]5OC[C@@H](OC(C)=O)[C@@H](OC(C)=O)[C@@H]5OC(C)=O)CC[C@]4(C)[C@H]3CC[C@]12C` are 28 µM and 28 µM.
On the same counts, the results for `CCCCCCCCCCCC(=O)O[C@@H]1[C@@H](OC(=O)CCCCCCCCCCC)[C@H](OC)OC[C@@H]1OC(=O)CCCCCCCCCCC` are > 50 µM and > 50 µM.
With `CC/C=C\C/C=C\C/C=C\CCCC(=O)NCCc1ccc(O)cc1`, the IC50 in the test with Plasmodium falciparum was 38 µM.
Turning to `O=C(CCCCC(=O)NCCc1ccc(O)cc1)NCCc1ccc(O)cc1`, in the test on Plasmodium falciparum, the midpoint of inhibition, the IC50, lay at 117 µM.
Turning to `CCCCCCCCCC(C)CC(=O)NCCc1ccc(O)cc1` (stereo not given), the figures for the IC50 in the test on Trypanosoma cruzi and in the test with Plasmodium falciparum were > 50 µM and 45 µM, respectively.
As for `C=C[C@H]1CC[C@H]2[C@@H]3CC=C4C[C@@H](O[C@@H]5OC[C@@H](O)[C@@H](OC(C)=O)[C@@H]5O)CC[C@]4(C)[C@H]3CC[C@]12C`, the results for the IC50 in the test with Trypanosoma cruzi and in the test on Plasmodium falciparum were 96 µM and 67 µM, respectively.
On the same counts, the results for `C=C[C@H]1CC[C@H]2[C@@H]3CC=C4C[C@@H](O[C@@H]5OC[C@@H](OC(C)=O)[C@@H](O)[C@@H]5O)CC[C@]4(C)[C@H]3CC[C@]12C` are 101 µM and 80 µM.
On the same counts, the results for `CCCCO[C@@H]1OC[C@H](OC(C)=O)[C@H](OC(C)=O)[C@H]1OC(C)=O` are > 50 µM and > 50 µM.
On to `CC[C@H](O)CC(=O)NCCc1ccc(O)cc1`, for which, in the test with Plasmodium falciparum, the 50% inhibitory concentration (IC50) is > 50 µM.
The molecule `CCCCCCCCCCCC(=O)NCCc1cc(Br)c(O)c(Br)c1` gave an IC50 in the test on Plasmodium falciparum of 17 µM.
On to `CO[C@@H]1OC[C@H](OC(C)=O)[C@H](OC(C)=O)[C@H]1OC(C)=O`, for which the IC50 with Trypanosoma cruzi and in the test on Plasmodium falciparum was > 50 µM in each case.
For `CO[C@H]1O[C@H](C)[C@H](OC(=O)c2ccccc2)[C@H](OC(=O)c2ccccc2)[C@H]1OC(=O)c1ccccc1`, the IC50 in the test on Trypanosoma cruzi was > 50 µM; in the test with Plasmodium falciparum, 43 µM.
Regarding `CCCCCCC(O)CCCCCCCCCCC(=O)NCCc1ccc(O)cc1` (stereo not given), the IC50 in the test with Plasmodium falciparum is 62 µM.
Consider `CCCCCCCCCCCCNC(=O)CCc1ccc(O)cc1`, for which, in the test on Plasmodium falciparum, the IC50 was determined as 24 µM.
Take `CCCCCCCCC/C(C)=C\C(=O)NCCc1ccc(O)cc1`: the IC50 in the test on Trypanosoma cruzi is > 50 µM; in the test on Plasmodium falciparum it was 36 µM.
For `CC(=O)O/C1=C/Cc2c(C)coc2C/C(C)=C/CC1`, the IC50 in the test on Plasmodium falciparum is > 50 µM.
The same measure, in the same setting: for `O=C(NCCc1ccc(OC(=O)c2ccccc2)cc1)c1ccccc1` the value was 64 µM.
Regarding `CO[C@@H]1OC[C@H](OC(=O)c2ccccc2)[C@H](OC(=O)c2ccccc2)[C@H]1OC(=O)c1ccccc1`, the IC50 is > 50 µM with Trypanosoma cruzi and 21 µM with Plasmodium falciparum.
Molecule `CCCCCCCCCCCCCC(=O)NCCc1ccc(O)cc1` showed an IC50 with Plasmodium falciparum of 34 µM.
`CO[C@@H]1O[C@H](COC(=O)c2ccccc2)[C@H](OC(=O)c2ccccc2)[C@H](OC(=O)c2ccccc2)[C@H]1OC(=O)c1ccccc1`: the IC50 with Trypanosoma cruzi and with Plasmodium falciparum was > 50 µM each time.
Regarding `O=CNCCc1ccc(O)cc1`, in the test on Plasmodium falciparum, the IC50 is > 50 µM.
As for `C=C[C@]1(C)Cc2occ(C)c2C[C@H]1C(=C)OC(C)=O`, the concentration for half-maximal inhibition (IC50) was 173 µM in the test with Trypanosoma cruzi and 42 µM in the test on Plasmodium falciparum.
Turning to `CO[C@H]1OC[C@H](OC(=O)c2ccccc2)[C@H](OC(=O)c2ccccc2)[C@H]1OC(=O)c1ccccc1`, the figures for the IC50 in the test with Trypanosoma cruzi and in the test with Plasmodium falciparum were > 50 µM and 35 µM, respectively.
In the same order, the values of `CO[C@@H]1O[C@H](C)[C@H](OC(=O)c2ccccc2)[C@H](OC(=O)c2ccccc2)[C@H]1OC(=O)c1ccccc1` are > 50 µM and 36 µM.
In the same order, the values of `O[C@@H]1[C@@H](O)[C@@H](O)CO[C@H]1O` [L-ARABINOSE] are > 50 µM and > 50 µM.
For the molecule `CC1CS(=O)(=O)CCN1/N=C/c1ccc([N+](=O)[O-])o1` (stereo not given) [NIFURTIMOX], in the test on Trypanosoma cruzi, the IC50 stood at 11 µM.
In the case of `NCCc1ccc(O)cc1` [TYRAMINE], in the test on Plasmodium falciparum, the IC50 came to 160 µM.

As usually defined, the IC50 is the concentration needed to halve the response being measured.

(Values after ChEMBL document CHEMBL1158069, “Antiplasmodial metabolites isolated from the marine octocoral Muricea austera” (J Nat Prod, 2006).)
